Bioassay records: PubChem, Broad Institute
Hits are enriched below; roughly 3.1% of the tested compounds scored in any of these assays.
HIV Env fusion – inhibitors of HIV-1 Env-driven cell-cell fusion, primary screen, HeLa-JRFL effector, CEM21 target cells, luciferase; actives 1.1% (n = 360,000); inhibition, % at 12.3 µM;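 active means mean replicate inhibition score of at least 50 and every replicate individually at or above 50; inconclusive means only one of the two criteria met; inactive means mean below 50 and not all replicates reaching 50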
PGC1a acetyl inh – inhibitors of PGC1a acetylation signal, primary screen, cell-based, U2OS, AlphaScreen, inhibitor mode; actives 0.17% (n = 350,000); inhibition, % at 15.6 µM; AlphaScreen anti-acetyl-lysine; with virally co-expressed GCN5 acetyltransferase;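 active means every replicate shows inhibition of at least 40%; inconclusive means mean inhibition at least 40% but some replicate below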
EWS-Fli block – EWS/Fli-driven NR0B1 reporter inhibitors, primary screen, A673 cells, NR0B1 luciferase, luminescence, MLPCN library; viability-normalised; inhibition, % at 12.6 µM; actives 0.67% (n = 350,000); AID 651661, 2012;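 active means mean inhibition of at least 50% after viability correction, with every replicate also passing that limit; inconclusive means mean reaches 50% but only one of two replicates passes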;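 further: firefly luciferase signal divided by Alamar Blue viability fluorescence both relative to DMSO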
PAX8 reporter – inhibitors of PAX8-driven TPO luciferase reporter, primary screen, RMG-I cells, single concentration; inhibition, % at 12.6 µM; SteadyGlo, 24 h; actives 1.2% (n = 360,000); AID 652154, 2013;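 active means mean replicate inhibition at least 60% with every replicate also reaching 60%; inconclusive means only one of the two criteria is met; inactive means mean below 60% and not all replicates reaching 60%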;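 further: luciferase light reporting Pax8 driven TPO promoter activity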
FGF22 binding – binders of human FGF22 protein, primary screen, FGF22 synaptogenesis inhibitor project, biophysical, thermal shift, single point | recombinant FGF22 thermal shift, SYPRO orange fluorescence; percent of sucrose octasulfate shift, DMSO zero | activity (Tm shift, normalised), % at 9.99 µM | actives 1.5% (n = 340,000) | AID 651658, 2012;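 active means mean Tm shift, scaled 0 neutral to 100 positive control, at about 1.3% or above, every replicate too, limit read from the data; inconclusive means no clear call, values can overlap the other calls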
Target sequence (Q9HCT0 whole entry, looked up): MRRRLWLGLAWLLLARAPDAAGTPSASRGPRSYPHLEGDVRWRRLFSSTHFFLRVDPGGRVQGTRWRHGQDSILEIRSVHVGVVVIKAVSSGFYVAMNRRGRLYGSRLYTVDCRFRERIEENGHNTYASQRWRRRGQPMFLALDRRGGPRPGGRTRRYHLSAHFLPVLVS
FN deposition inh – inhibitors of fibronectin matrix deposition, primary screen, AH1F cells, Alexa488-fibronectin fluorescence, plate reader | AH1F fibroblasts, overnight | inhibition, % at 12.6 µM | actives 0.086% (n = 350,000) | AID 743247, 2014;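 active means mean inhibition across replicates of 30% or more, regardless of how many single replicates reach that level; inconclusive means mean under 30% yet at least half of replicates reach 30%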
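Material: AH1F fibroblast monolayer depositing Alexa488-labelled fibronectin into matrix / Amount: 10000 AH1F cells per well / Signal: fluorescence 485/525 nm / Medium: DMEM, 2% serum / Compound: single dose, pinned / Incubation: 1 h cell adhesion before compound, then overnight fibronectin incubation / Reagent: Alexa488-FN, 24 nM final / Read-out: inhibition of fibronectin deposition signal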
A number is an active result; – = inactive; ? = inconclusive; · = no result shown; [ ] = remark or other dose.

SMILES | HIV Env fusion | PGC1a acetyl inh | EWS-Fli block | PAX8 reporter | FGF22 binding | FN deposition inh
c1ccc(Cn2c(-c3ccccc3)nc3nc4ccccc4nc32)cc1 | – | – | · | – | · | –
CCOc1ccccc1OCC(=O)Nc1nc2ccccc2[nH]1 | – | · | – | – | – | –
Cc1ccc(S(=O)(=O)N(C)C[C@@H]2Oc3c(NC(=O)c4ccncc4)cccc3C(=O)N([C@@H](C)CO)C[C@H]2C)cc1 | – | – | – | – | – | ·
C[C@H]1CN([C@@H](C)CO)C(=O)c2cc(NC(=O)CCCCCC(=O)Nc3ccccc3N)ccc2O[C@@H]1CN(C)C(=O)Nc1cccc2ccccc12 | · | – | – | – | – | ·
COc1ccc(C2CC(c3cccs3)=NN2C(=O)CCl)cc1OC (stereo unspecified) | 61.6 | · | 58.1 | – | – | –
O=C(N/N=C/c1cc(Br)ccc1O)c1ccncc1 | – | – | – | – | – | –
C[C@@H]1CN([C@@H](C)CO)S(=O)(=O)c2ccc(C#CC3CC3)cc2O[C@H]1CN(C)C(=O)c1ccncc1 | – | – | – | · | – | ·
COc1ccc(NC(=O)CNCCC2=CCCCC2)cc1 | 60 | – | · | · | · | –
COC(=O)C(CCSC)NC(=O)/C=C/c1ccc(OC)cc1 (stereo unspecified) | – | – | – | – | 43.5 | –
Cc1ccc2c(c1)-c1c(ssc1=S)C(C)(C)N2C(=O)c1ccco1 | 57 | – | · | · | · | –
C[C@H]1CCCCO[C@H](CN(C)S(=O)(=O)c2ccc(Cl)cc2)[C@@H](C)CN([C@@H](C)CO)C(=O)c2cc(NS(=O)(=O)c3ccccc3)ccc2O1 | · | – | – | 74 | – | –
C/C=C/c1ccc([C@@H]2[C@H](CO)N(C(C)=O)C23CN(C(=O)NC2CCCC2)C3)cc1 | · | · | – | · | · | –
C[C@H]1CCCCO[C@H](CN(C)C(=O)Nc2ccc(C(F)(F)F)cc2)[C@@H](C)CN([C@@H](C)CO)C(=O)c2cc(NC(=O)Nc3ccc4c(c3)OCO4)ccc2O1 | 72[16.7 µM] | – | – | – | – | –
COc1ccccc1Nc1c2c(nc3ccccc13)CCC2 | – | – | 62 | – | – | –
O=C([C@H]1[C@H](CO)[C@H]2Cn3c(cccc3=O)[C@H]2N1Cc1ccccc1Cl)N1CCOCC1 | · | · | – | – | – | ·
NCCc1c(-c2ccccc2)n(-c2ccccc2)c2ccccc12 | – | – | – | – | – | 44.3
N#CNC(=Nc1ccccc1)SCc1ccc(C(=O)O)cc1 | – | – | – | – | – | –
O=S(=O)(N[C@H]1CC[C@@H](CCn2cc(-c3ccccc3F)nn2)O[C@H]1CO)c1ccc(Cl)cc1 | – | – | – | – | – | –
C[C@H](CO)N1C[C@H](C)[C@@H](CN(C)C(=O)Nc2cccc3ccccc23)Oc2ccc(NC(=O)Nc3ccc(F)cc3)cc2CC1=O | – | – | – | – | – | ·
CCOC(=O)/C=C1/SCC(=O)N1CC(=O)NC12CC3CC(CC(C3)C1)C2 | 57 | – | – | · | – | –
Cc1ccc(S(=O)(=O)N(C)C[C@@H]2OCCCC[C@@H](C)Oc3ccc(NS(=O)(=O)c4ccc(Cl)cc4)cc3C(=O)N([C@@H](C)CO)C[C@H]2C)cc1 | – | – | – | 67.9 | – | –
Cc1ccc(S(=O)(=O)N/N=C/c2c[nH]c3ccccc23)cc1 | – | 104.5 | – | – | – | –
CN(C(=O)CSc1n[nH]c(N)n1)C1CCCCC1 | – | · | – | – | – | –
CC(=O)N1CCCCN2[C@H](CO)[C@H](c3ccc(-c4cccc(C)c4)cc3)[C@H]2C1 | · | – | – | – | – | ·
COc1cc(NC(=O)COC(=O)C=C(C)C)c(C)cc1[N+](=O)[O-] | – | – | – | – | 43.8 | –
Cn1c(CCN2CCOCC2)nc2cc(NS(=O)(=O)c3ccccc3)ccc21 | – | – | – | – | – | –
